Each structure is given as a SMILES string. Values joined by “and” are separate entries in the source; they are usually repeats but may differ in a detail not shown here. Equal values may be shown once. A value given as a limit tells only on which side of the number the result lay.

One data set has as its system M. tuberculosis H37Rv. Put plainly: Microplate Alamar Blue assay. Format: cell-based, Mycobacterium tuberculosis. The settings on record: for In vitro anti-Mtb activity MABA-MIC H37Rv: Minimum Inhibitory Concentration, strain H37Rv; for Activity in standard MIC assay (in words): strain not given. Background: Alamar Blue is a resazurin reagent that responds to reducing activity.

The nature of data set [1]: Tolerability in guinea pigs during the efficacy study. The settings on record: L01-Z08 20 mg/kg and L335-M34 50 mg/kg once daily alone or in combination for 6 weeks. Format: in vivo, guinea pig.
Data set [2] is described as follows: Oral pharmacokinetics in guinea pig plasma. Format: in vivo. The settings on record: for AUCALL / CMAX / Clearance / Half-life / TMAX / VD (Volume of distribution): oral; for Oral bioavailability (in words): guinea pigs, oral dosing.
The next data set deals with Mtb-infected macrophages. Put plainly: Growth inhibition of Mtb in IFN-γ-activated J774 macrophages. Format: cell-based, Mycobacterium tuberculosis. Particulars: read-out: In vitro anti-Mtb activity, Mtb-infected macrophages (IC90); IC90 in macrophages activated with γ-interferon.
A further data set concerns M. tuberculosis Erdman. Put plainly: Microplate Alamar Blue assay. Format: cell-based, Mycobacterium tuberculosis. The settings on record: Minimum Inhibitory Concentration, strain Erdman.
The target of a further data set is mPTPB (Mycobacterium tuberculosis, UniProt I6WXK4).
A further data set concerns Mtb H37Rv. Put plainly: Chronic TB infection model in guinea pigs, lung CFU. It is filed as in vivo. The settings on record: added to the standard regimen HRZ, guinea pig lungs, after 6 weeks of treatment.
The next data set deals with mPTPA (Mycobacterium tuberculosis, UniProt P9WIA1).
The subject of data set [3] is Human PTP panel: PTP1B, TC-PTP, SHP1, SHP2, FAp1, Lyp, Meg2, HePTP, laforin, VHX, VHR, LMWPTP, Cdc14A, PTPα, LAR, CD45, PTPRG. Put plainly: Human PTP panel selectivity, pNPP assay. It is filed as biochemical. Summed up: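 Each PTP expressed in and purified from E. coli, used at 5 nM final. The reaction is started by adding enzyme to pNPP, set at that PTP's Km, plus varying test compound concentrations. It is stopped after 15 min with 5N NaOH. p-Nitrophenol is read at 405 nm, corrected with a no-enzyme control. IC50 is fit to AI/A0 = IC50/(IC50+[I]).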

Where [4] appears, read: guinea pig, Co-admin: L335M34 50 mg/kg and L01Z08 20 mg/kg together.
The mark [5] stands for this setting: guinea pig, Single (given alone), L335M34 50 mg/kg, L01Z08 20 mg/kg.

mPTPB, sequence (I6WXK4 whole entry, looked up): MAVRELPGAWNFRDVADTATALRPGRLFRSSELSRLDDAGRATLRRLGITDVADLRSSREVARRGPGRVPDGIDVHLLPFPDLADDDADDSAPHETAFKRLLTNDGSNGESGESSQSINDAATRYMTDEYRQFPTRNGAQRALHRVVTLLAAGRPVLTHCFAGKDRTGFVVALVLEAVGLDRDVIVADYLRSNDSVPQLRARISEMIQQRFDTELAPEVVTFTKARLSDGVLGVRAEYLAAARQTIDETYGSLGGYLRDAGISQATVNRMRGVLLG
mPTPA, sequence (P9WIA1 whole entry): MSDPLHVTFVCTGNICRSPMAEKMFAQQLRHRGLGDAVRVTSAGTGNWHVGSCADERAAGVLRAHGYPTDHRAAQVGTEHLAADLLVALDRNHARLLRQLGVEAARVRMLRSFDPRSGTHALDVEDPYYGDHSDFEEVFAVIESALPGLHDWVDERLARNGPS

Usually IC90 stands for the point of the concentration-response curve where the effect stands at 90%. On to `O=C(O)c1cc2c(C#Cc3cccc(C(F)(F)F)c3)c(-c3ccccc3)oc2cc1O` [Compound L01-Z08], for which, in the data set with M. tuberculosis H37Rv, the “In vitro anti-Mtb activity MABA-MIC H37Rv” value is reported as >10 >10 uM and the “Activity in standard MIC assay (in words)” value was “inactive”. In addition, the Signs of toxicity entry in data set [1] was “no overt signs of toxicity”. In [2] (setting [4]), the AUCALL amounted to 28161.76 ng·h/mL, the CMAX is 3059.668 ng/mL, the Clearance was 11.6927 mL/min/kg and the Half-life was found to be 6.141 h. Moreover, in data set [2] (setting [4]), the TMAX came to 1.587 h and the “VD (Volume of distribution)” value came to 6215.132. In [2] (setting [5]), the AUCALL came out at 13166.89 ng·h/mL, the CMAX stood at 1870.43 ng/mL, the Clearance amounted to 25.3079 mL/min/kg and the Half-life was 5.512 h. Besides, in data set [2] (setting [5]), the TMAX amounted to 1.587 h and the “VD (Volume of distribution)” value was 12074.939. Also, the “Oral bioavailability (in words)” value in data set [2] was “good oral bioavailability”. Further, in the data set on Mtb-infected macrophages, the concentration for an effect of 90% (IC90) was < 5000 nM. Moreover, in the data set with M. tuberculosis Erdman, the “In vitro anti-Mtb activity MABA-MIC Erdman” value is on record as >10 >10 uM.

A word on the IC50: it is the concentration at which inhibition is half-maximal. In general, Ki refers to the dissociation constant of the complex between target and ligand, obtained from inhibition or displacement. Consider `Cc1c(Br)cc(NC(=O)CS(=O)(=O)O)cc1Br` [Compound L335-M34], for which, in the data set with M. tuberculosis H37Rv, the “In vitro anti-Mtb activity MABA-MIC H37Rv” value is recorded as >10 >10 uM and the “Activity in standard MIC assay (in words)” value was “devoid of activity”. In addition, the Signs of toxicity result in [1] is “no overt signs of toxicity”. For the same compound, in [2] (setting [4]), the AUCALL turned out to be 52752.61 ng·h/mL, the CMAX came to 7064.956 ng/mL, the Clearance was found to be 15.8339 mL/min/kg and the Half-life is 4.16 h. In [2] (setting [4]), the TMAX came to 2.5 h and the “VD (Volume of distribution)” value was 5702.19. In [2] (setting [5]), this compound displayed an AUCALL of 54406.61 ng·h/mL, a CMAX of 5142.47 ng/mL, a Clearance of 15.291 mL/min/kg and a Half-life of 5.197 h. In addition, in data set [2] (setting [5]), the TMAX amounted to 2.5 h and the “VD (Volume of distribution)” value turned out to be 6878.467. The “Time plasma concentration stays 10-fold in excess of biochemical IC50” value in data set [2] (guinea pig, single oral dose, L335-M34 50 mg/kg, L01-Z08 20 mg/kg) is 12–14 hours and 12–24 hours. In addition, in data set [2], the “Oral bioavailability (in words)” value is listed as “good oral bioavailability”. The IC90 in the data set with Mtb-infected macrophages came to 1380 nM. Moreover, on mPTPB, the “Activity against mPTPB” value is given as “no significant activity” and the “Fold selectivity vs. mPTPA/B (mPTPA inhibitor over mPTPB)” value is >20 fold. Also, the IC50 on mPTPB (read-out: Biochemical potency against target (IC50, nM) mPTPB, pH 7) was > 3200 nM. Also, the “In vitro anti-Mtb activity MABA-MIC Erdman” value in the data set with M. tuberculosis Erdman is listed as >10 >10 uM. For the same compound, the “Further reduction of mean lung CFU relative to HRZ” value in the data set with Mtb H37Rv is 0.17 log10. In addition, the “Mode of mPTPA inhibition” value at mPTPA was “reversible and competitive inhibitor”. The half-inhibitory concentration (IC50) on mPTPA (read-out: Biochemical potency against target (IC50, nM) mPTPA, pH 7) was found to be 160 nM. In addition, the Ki at mPTPA (read-out: Ki for mPTPA) is 56 ± 2 nM. For the same compound, the “Activity against a panel of human PTPs” value in [3] (at concentrations below 3 μM) is “no significant activity”. For the same compound, the “Fold selectivity vs. PTP panel” value in [3] (panel of 17 human PTPs) is on record as >20 fold.
